GSK3A inh: human GSK-3 alpha kinase inhibition. ADP-Glo luminescence, 60 min. inhibition, % at 10 µM. 320,000 compounds, 0.1% hits;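 active = more than half of replicates show inhibition above 20%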;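 note: GST-tagged GSK-3 alpha with peptide substrate and 25 µM ATP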
DYRK1A inh: Dyrk1A (rat) kinase inhibition. Q63470. ADP-Glo luminescence, NFATc1 peptide. inhibition, % at 12.5 µM. 310,000 compounds, 0.43% hits. AID 504441; in the data active = inhibition above about 50%
STK33 kinase inh: inhibitors of human STK33 kinase. inhibition, % at 10 µM. 320,000 compounds, 0.073% hits. purified STK33, MBP phosphorylation, ADP-Glo luminescence. AID 2661;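 active = inhibition at or above 25%, using the most active replicate where run in duplicate; inactive = inhibition below 25%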
Arr AP2 block: blocks beta-arrestin peptide binding to AP2 adaptin; FITC-arrestin peptide / GST-AP2 beads, flow cytometry; AP2 beta2 appendage carries R879A mutation; inhibition, % at 10 µM; 340,000 compounds, 0.31% hits; AID 504490;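 active = inhibition above a set limit, near 3 SD of compounds lacking own fluorescence, cut at about 54% in these data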
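Measured by: flow cytometry, FL1 (488/535 nm); Material: AP2 appendage R879A on GSH beads; Evaluation: percent response; Timing: pre-incubation 12 min, peptide binding 1 h, room temperature; Also added: 50 nM FITC-arrestin peptide; Medium: PBS with 0.05% Tween 20 and 0.1% BSA.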
Rin1 Abl inh: inhibitors of human Rin1-Abl protein interaction; P00519+Q13671; TR-FRET Rin1/Abl binding, biochemical; inhibition, % at 7.35 µM; 360,000 compounds, 0.4% hits; in the data active = inhibition above about 5%, passing the limit was not always enough
GSK3B inh: human GSK3beta kinase inhibition; P49841; GST-GSK3beta kinase, ADP-Glo luminescence, 60 min; active compounds read low; activity score (negative = inhibition), % at 10 µM; 300,000 compounds, 0.038% hits; AID 2097;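 active = more than half of replicate wells score below -50%, meaning over 50% inhibition versus plate controls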
Target sequence (P49841 whole entry, looked up): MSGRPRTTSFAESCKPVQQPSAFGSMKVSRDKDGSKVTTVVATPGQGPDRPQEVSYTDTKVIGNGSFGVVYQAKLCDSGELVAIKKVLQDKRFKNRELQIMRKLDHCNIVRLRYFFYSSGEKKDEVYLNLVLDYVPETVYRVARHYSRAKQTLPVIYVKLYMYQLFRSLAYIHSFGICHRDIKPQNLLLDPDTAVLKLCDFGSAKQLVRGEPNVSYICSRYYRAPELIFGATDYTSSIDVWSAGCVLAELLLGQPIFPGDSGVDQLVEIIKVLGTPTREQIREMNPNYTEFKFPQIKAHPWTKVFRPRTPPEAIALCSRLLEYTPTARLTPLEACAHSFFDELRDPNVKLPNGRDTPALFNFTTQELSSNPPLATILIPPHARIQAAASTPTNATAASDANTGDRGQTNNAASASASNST
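Assay system: GST-fused GSK3beta enzyme, cell-free / Medium: Tris pH 7.5 buffer with MgCl2, DTT, BSA, heparin / Also added: peptide substrate plus 25 µM ATP (final) / Compound: 10 µM single point / Timing: kinase reaction with compound 60 min at room temperature / Detection: ADP-Glo luminescence / Benchmarks: DMSO neutral wells and GW8510 at 20 µM as positive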
Arr-AP2 CP1: inhibitors of human beta-arrestin and AP2 interaction | shares compounds with Arr AP2 block | inhibition, % at 10 µM | 1,300 compounds, 2% hits | GST-AP2 beads, FITC arrestin peptide binding, flow cytometry; GST-fused beta2-adaptin appendage, R879A mutant;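 active = inhibition above a set limit, roughly 3 SD of non-fluorescent compound noise, cut at about 38% in these data; inactive = inhibition at or below that limit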;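 note: loss of bead fluorescence from 50 nM FITC arrestin peptide bound to appendage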
GST GSH counter: disrupts GST binding to glutathione beads, arrestin-AP2 artifact; shares compounds with Arr AP2 block; GST-fluorescein binding to GSH beads, fluorescence, counter-screen; inhibition, % at 10 µM; 1,300 compounds, 2% hits;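 active = inhibition above 50%, about 3 SD of the inhibition seen with non-fluorescent compounds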;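 note: fluorescein maleimide labelled GST captured on 4 micron glutathione beads; higher means more loss of bead fluorescence from quenching or blocked binding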
Large screens that a line does not name were inactive (follow-up assays come after a bar, where shown). Only some compounds are listed: those with a hit (about 0.99% of all), similar ones and a draw of the others.

CS(=O)(=O)N1CCN(C(=O)c2cc(-c3cccnc3)nc3ccc(Br)cc23)CC1	Arr AP2 block 64 | Arr-AP2 CP1 inactive | GST GSH counter inactive
CC(C)Cn1c(N)c(C(=O)COC(=O)c2ccc(O)cc2O)c(=O)n(C)c1=O	none | Arr-AP2 CP1 inactive | GST GSH counter inactive
CC(C)(C)NC(=O)C1Cc2ccccc2CN1C(=O)Nc1ccccc1Cl (configuration not stated)	Arr AP2 block 82.8 | Arr-AP2 CP1 inactive | GST GSH counter inactive
COc1ccc(NC(=O)CC(C)=O)c(OC)c1	none (no result: GSK3A inh, STK33 kinase inh) | Arr-AP2 CP1 inactive | GST GSH counter inactive
COc1ccc(CN2C(=O)c3cccnc3C2=O)cc1S(=O)(=O)N1CC(C)Oc2ccccc21 (configuration not stated)	none
CC(=O)Nc1cccc(-c2csc(N)n2)c1	Arr AP2 block 55 | Arr-AP2 CP1 inactive | GST GSH counter inactive
CN1C(=O)N(CC(=O)Nc2nccs2)C(=O)C12CCCCC2	none (no result: GSK3B inh)
Cc1ccc(C(=O)N2CCCC(CCC(=O)N3CCN(c4ccccn4)CC3)C2)cc1 (configuration not stated)	none
Cc1cc(C)c(NC(=O)CC(=O)c2ccccc2)c(Cl)c1	none | Arr-AP2 CP1 inactive | GST GSH counter inactive
C1CCN(c2nc(N3CCCCC3)nc(N3CCNCC3)n2)CC1	Arr AP2 block 100.9 | Arr-AP2 CP1 inactive | GST GSH counter inactive
CCCCOc1ccc(C(=O)OCC(=O)c2c(N)n(C)c(=O)n(C)c2=O)cc1	none (no result: DYRK1A inh, GSK3B inh) | Arr-AP2 CP1 inactive | GST GSH counter inactive
CC(C)C(NC(=O)c1c(F)cccc1F)C(=O)OCN1C(=O)c2ccccc2C1=O (configuration not stated)	none (no result: GSK3B inh)
COCCn1c(SCC(=O)Nc2ccc(S(=O)(=O)N(C)C)cc2)nc2ccccc21	Arr AP2 block 57 | Arr-AP2 CP1 inactive | GST GSH counter inactive
Cc1cccc(OC(C)C(=O)Nc2ccc3c(c2)OCCO3)c1 (configuration not stated)	none (no result: GSK3A inh, STK33 kinase inh, GSK3B inh) | Arr-AP2 CP1 inactive | GST GSH counter inactive
Cn1c(C(=O)NC2CCCCC2)cc2c(=O)n3ccccc3nc21	Arr AP2 block 60 | Arr-AP2 CP1 inactive | GST GSH counter inactive
CCOc1ccc(N2CC(C(=O)NNC(=O)c3ccc(Br)cc3)CC2=O)cc1 (configuration not stated)	none
CC(C)COc1ccc(C(=O)NC(=S)Nc2ccc(CN3CCOCC3)cc2)cc1	Arr AP2 block 103 | Arr-AP2 CP1 inactive | GST GSH counter inactive
CC(=O)c1ccccc1NC(=O)c1cc(S(=O)(=O)N2CCOCC2)ccc1N1CCCC1	none (no result: DYRK1A inh, GSK3B inh) | Arr-AP2 CP1 inactive | GST GSH counter inactive
CC(=O)CC(=O)Nc1ccccc1NC(C)=O	none | Arr-AP2 CP1 inactive | GST GSH counter inactive
O=C(OCc1nnc(-c2ccccc2)o1)c1ccc([N+](=O)[O-])s1	Arr AP2 block 70 (no result: DYRK1A inh, GSK3B inh) | Arr-AP2 CP1 inactive | GST GSH counter inactive
CCCCc1ccc(NC(=O)CC(C)=O)cc1	none | Arr-AP2 CP1 inactive | GST GSH counter inactive
CCOCCn1c(N2CCCC2)nc2c1c(=O)[nH]c(=O)n2C	none
CCOC(=O)c1c(NC(=O)COC(=O)CNC(=O)c2ccc(Cl)cc2Cl)sc(C(=O)N(C)C)c1C	none (no result: DYRK1A inh)
CSc1ccccc1NC(=O)c1cccc(S(=O)(=O)N2CCN(C)CC2)c1	none
CC(C)CNC(=O)c1cc(S(=O)(=O)N2CCOCC2)ccc1N1CCCC1	Arr AP2 block 55 | Arr-AP2 CP1 inactive | GST GSH counter inactive
Cc1cc(Cl)ccc1NC(=O)CCC(=O)N/N=C/c1cc([N+](=O)[O-])ccc1O	Arr AP2 block 105.4 | Arr-AP2 CP1 inactive | GST GSH counter inactive
O=C(/C=C/c1ccc(O)c(O)c1)O[C@@H]1C[C@](O)(C(=O)O)C[C@@H](O)[C@H]1O	none
